UHRF1 binding: UHRF1 methylated DNA binding inhibitors, primary screen, counter-screen for MBD2 inhibitor project, biochemical, TR-FRET, human UHRF1, single concentration | inhibition, % at 4.4 µM | 370,000 compounds, 0.75% hits | E3 ubiquitin-protein ligase UHRF1 (Homo sapiens), Q96T88 | UHRF1 binding to methylated oligo; in the data active means inhibition above about 21%;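 further: UHRF1 SRA domain binding a hemimethylated CpG hairpin DNA probe; 0% = median of test compound wells and 100% = reference inhibitor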
core dimer inh: inhibitors of HCV core protein dimerization, primary screen, biochemical, TR-FRET, high-throughput; TR-FRET GST/Flag-core106 dimerization, 1536-well; 300,000 compounds, 0.33% hits; inhibition, % at 5 µM;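 active means inhibition above the mean of all tested compounds plus 3 SD, set per screening campaign, cut at about 45% in these data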
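Assay system: tagged HCV core106 pair (GST and Flag); medium: KF-containing HEPES buffer, pH 7.45, DTT, CHAPS, BSA; also added: Eu donor and XL665 acceptor anti-tag antibodies; dosing: 5 µM single dose; timing: compound-protein-antibody incubation 4 h at 22.5 °C; signal: TR-FRET 671 and 617 nm emission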
MBD2 DNA inh: inhibitors of MBD2 binding to methylated DNA, primary screen, biochemical, TR-FRET, DNA-binding domain, human; MBD2 binding to methylated oligonucleotide; inhibition, % at 4.4 µM; 370,000 compounds, 0.31% hits; AID 686964, 2013; in the data active means inhibition above about 13%
TDP2 absorb: human TDP2 enzyme inhibitors, primary screen, biochemical, epi absorbance, recombinant enzyme; Tyrosyl-DNA phosphodiesterase 2 (Homo sapiens), O95551; T5PNP hydrolysis, p-nitrophenol absorbance 415 nm; inhibition, % at 12.8 µM; 370,000 compounds, 0.34% hits;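 active means inhibition above the mean of all tested compounds plus 3 SD, set per campaign, cut at about 25% in these data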;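 further: 0% = DMSO with enzyme and 100% = buffer with substrate but no TDP2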
Target sequence (O95551 whole entry, looked up): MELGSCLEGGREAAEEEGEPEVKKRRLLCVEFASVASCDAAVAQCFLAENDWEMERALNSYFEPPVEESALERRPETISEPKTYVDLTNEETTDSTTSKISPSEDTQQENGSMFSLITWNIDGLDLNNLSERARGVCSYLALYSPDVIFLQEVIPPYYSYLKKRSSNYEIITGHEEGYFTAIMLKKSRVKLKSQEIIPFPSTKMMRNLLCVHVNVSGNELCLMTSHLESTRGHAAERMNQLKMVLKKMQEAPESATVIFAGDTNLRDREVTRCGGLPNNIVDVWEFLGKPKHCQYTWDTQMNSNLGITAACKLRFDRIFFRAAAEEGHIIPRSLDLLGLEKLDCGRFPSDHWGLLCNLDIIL
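Test system: Human TDP2 enzyme | Reagent: 5 mM T5PNP | Compound dosing: 12.8 µM single point, 1% DMSO | Incubation: Enzyme reaction with compound for 2 h at 37 °C | Technique: p-Nitrophenol epi absorbance | Read-out: % inhibition relative to enzyme-containing and enzyme-free wells | Benchmarks: High control without enzyme, low control DMSO plus TDP2 | Replicates: Singlicate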
LEDGF integ inh: blockers of LEDGF/p75-dependent integrase strand transfer – biochemical, TR-FRET, high throughput, primary screen; 370,000 compounds, 0.64% hits; AID 743269, 2014; inhibition, % at 3.7 µM; TR-FRET IN-LEDGF/p75 DNA integration, Eu/Cy5;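 active means inhibition above the screen-wide mean plus 3 SD, cut at about 13% in these data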;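 further: signal is the Cy5 over europium emission ratio at 671 and 618 nm; 0% = plate median of compound wells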
IN multimer up: HIV-1 IN multimer formation enhancers, counter-screen for LEDGF/p75 integration inhibitor project, biochemical, TR-FRET | shares compounds with LEDGF integ inh | TR-FRET HIV-1 integrase multimerization | activation, % at 7.7 µM | 2,000 compounds, 17% hits | AID 1053131, 2014; in the data active means activation above about 8.9%
TR-FRET interf: TR-FRET optical interference artefacts, confirmation, artefact control for LEDGF/p75-dependent integration inhibitor project, biochemical, HIV-1 IN multimerization | shares compounds with LEDGF integ inh | TR-FRET optical interference counterscreen | inhibition, % at 7.7 µM | 2,000 tested, under 10 active | AID 1053135, 2014;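 active means inhibition above the mean over all tested compounds plus 3 SD, which no compound reached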;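 further: 0% = integrase with antibodies and DMSO and 100% = antibodies without integrase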
IN-LEDGF confirm: inhibitors of HIV-1 IN-LEDGF/p75 DNA integration, confirmation, biochemical, TR-FRET | shares compounds with LEDGF integ inh | inhibition, % at 3.7 µM | 2,000 compounds, 36% hits | TR-FRET LEDGF/p75-dependent HIV-1 integration; in the data active means inhibition above about 14%
The depositor's hits bear a star; nt = no result shown. Most compounds without a hit are left out; they make up all but 1.8% or so of the library.

SMILES	UHRF1 binding	core dimer inh	MBD2 DNA inh	TDP2 absorb	LEDGF integ inh	IN multimer up	TR-FRET interf	IN-LEDGF confirm
O=C(NN=C(c1ccccc1)c1ccccn1)c1ccccc1	8	nt	-3	6	21*	-1	2	-1
CC(C)[C@H](NC(=O)[C@H](C)NC(=O)OC(C)(C)C)C(=O)N1CCC2CCN(Cc3ccccc3)CC21 (some centres not stated)	4	nt	11	3	-4	nt	nt	nt
COC(=O)[C@]12C[C@H](CC(=O)N3CCCC3)C(=O)N(Cc3ccco3)C1=C[C@H](C1CCCC1)O[C@@H]2C	4	nt	2	3	2	nt	nt	nt
Cc1cc(-c2ccccc2)nc2oc3c(c12)NC(=O)CN(c1ccccc1)C3=O	-2	6	2	5	-6	nt	nt	nt
COc1ccc(C(=O)OCC(=O)c2ccc(C3CCCCC3)cc2)cc1	1	1	4	9	1	nt	nt	nt
O=C1NC(=S)/C(=C\c2ccc(-c3ccccc3Cl)o2)S1	0	5	0	1	5	nt	nt	nt
Clc1cccc(-c2ccc(C=Nc3ccc(N4CCOCC4)cc3)o2)c1Cl	-1	nt	-5	15	24*	4	-20	12
c1ccn2c(c1)nc1c2nc2ccccn21	-6	-10	-7	-3	14*	5	-17	3
O=C(Cn1cnc2cc([N+](=O)[O-])ccc2c1=O)NC1CCS(=O)(=O)C1 (configuration not stated)	1	-1	3	9	20*	1	-3	0
CC(C)(C)c1ccc(C(=O)Nc2cc(Cl)ccc2C(=O)O)cc1	-2	nt	4	0	3	nt	nt	nt
O=C(/C=C/c1ccco1)Nc1nc(-c2ccccn2)cs1	4	17	3	-3	16*	3	-14	16*
C=CCOC(=O)C1=C(C)NC(SCC(=O)Nc2nccs2)=C(C#N)C1c1ccc(Cl)cc1 (configuration not stated)	-2	33	-6	12	0	nt	nt	nt
COc1ccccc1N1CCN(C(=O)COc2cccc3ccccc23)CC1	-2	9	1	-8	1	nt	nt	nt
CCOC(=O)N1CCN(C(=O)C[C@@H]2C(=O)N3CCCC4=C3[C@@]2(C(=O)OCC)CCC4)CC1	-2	nt	0	-1	7	nt	nt	nt
FC(F)(F)c1ccccc1/C=N/Nc1ccccn1	-2	6	3	1	0	nt	nt	nt
C/C(=N\NC(=O)c1cc(-c2ccco2)nc2ccccc12)c1cccnc1	-2	15	-3	-8	64*	1	-5	0
Cc1cc(NC(=O)CC#N)n(-c2ccccc2)n1	0	-15	0	1	16*	-2	10	-6
Cc1cc(C)c2c(N)c(S(=O)c3ccc(C(C)(C)C)cc3)sc2n1 (configuration not stated)	1	2	-1	-5	36*	1	-4	-4
CCN=c1scc(C)n1/N=C/c1ccc(O)c(O)c1O	3	-33	-4	-3	52*	20*	-72	36*
CC(=O)Nc1ccc(Oc2cnccn2)cc1	-2	-1	1	7	29*	-3	17	3
CC1CCN(C(=O)CCNS(=O)(=O)c2ccc(Br)cc2)CC1	-1	nt	-2	-8	45*	-1	4	-4
NS(=O)(=O)c1cccc(NC(=O)c2cccc(-c3ccc(O)cc3)c2)c1	-2	4	-3	2	18*	0	-2	-8
O=C1CCC2(CCCCC2)N1CCCO	0	nt	-1	1	0	nt	nt	nt
CCC(C)CNC(=O)CN1C(=O)C2CCCCN2C(=O)c2ccccc21 (configuration not stated)	0	nt	-3	-10	1	nt	nt	nt
O=C(NCc1ccccc1)C1Nc2ccc(OC(F)(F)F)cc2C2C=CCC12 (configuration not stated)	-2	4	-3	-3	22*	1	-2	-8
SMILES	UHRF1 binding	core dimer inh	MBD2 DNA inh	TDP2 absorb	LEDGF integ inh	IN multimer up	TR-FRET interf	IN-LEDGF confirm
CC(C)NC[C@@H](O)c1ccc(O)c(O)c1	-2	0	-7	7	16*	4	-21	21*
Cc1nn(CCCC(=O)Nc2sc3c(c2C#N)CCC3)c(C)c1[N+](=O)[O-]	1	-3	-1	5	18*	-1	5	-1
Nc1c(C(=O)OCC(=O)Nc2ccccc2Br)[nH]c(=O)[nH]c1=O	-9	nt	1	7	1	nt	nt	nt
COC(=O)[C@]12C[C@H](CC(=O)NCC3CCCCC3)C(=O)N(Cc3cccc4ccccc34)C1=C[C@H](C1CCCC1)O[C@@H]2C	3	nt	5	-8	-1	nt	nt	nt
Cc1noc(C)c1COc1ccccc1C(=O)N1CCN(S(=O)(=O)c2ccccc2Br)CC1	-4	nt	-10	-6	1	nt	nt	nt
CC(=O)Nc1ccc(-c2ccnc3c2CC(C(=O)Nc2ccc(Cl)c(C(F)(F)F)c2)O3)cc1 (configuration not stated)	1	nt	-1	8	37*	0	-1	-1
CCc1ccc(/C=C/C(=O)NC2=NCCS2)cc1	12	nt	4	-4	3	nt	nt	nt
C=CCc1cc(/C=N/n2cnnc2)cc(OCC)c1O	1	-15	-2	5	0	nt	nt	nt
COc1ccc(Cn2c(N)c(S(=O)(=O)c3cccs3)c3nc4ccccc4nc32)cc1	1	24	4	1	3	nt	nt	nt
O=C(CCS(=O)(=O)c1ccccc1)Nc1ccc(F)cc1Cl	-1	nt	-5	3	3	nt	nt	nt
